# CHRM5 agonist = human M5 muscarinic receptor agonists, primary screen, CHO-K1 cells, Fluo-8 calcium fluorescence | hit rate 0.19% among 360,000 | CHO-K1 hM5 cells; 0% DMSO wells, 100% maximal acetylcholine response | Muscarinic acetylcholine receptor M5 (Homo sapiens), P08912 | activation, % at 3 µM;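 active = activation above the run's mean over test compounds plus 3 SD, cut at about 23% in these data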;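 note: signal is peak over basal fluorescence ratio across the kinetic read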
# CHRM4 agonist = human M4 muscarinic receptor agonists, primary screen, CHO-K1 cells, Fluo-8 calcium fluorescence | hit rate 0.14% among 360,000 | Muscarinic acetylcholine receptor M4 (Homo sapiens), P08173 | activation, % at 3 µM | CHO-K1 hM4/Gqi5; vehicle 0%, full acetylcholine response 100% | AID 624127, 2012;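 active = activation above the run mean over all test wells plus 3 SD, cut at about 32% in these data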;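 note: peak over basal fluorescence ratio per well then scaled between controls; 0% = DMSO wells and 100% = acetylcholine at EC100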
# Target sequence (P08173 whole entry, looked up): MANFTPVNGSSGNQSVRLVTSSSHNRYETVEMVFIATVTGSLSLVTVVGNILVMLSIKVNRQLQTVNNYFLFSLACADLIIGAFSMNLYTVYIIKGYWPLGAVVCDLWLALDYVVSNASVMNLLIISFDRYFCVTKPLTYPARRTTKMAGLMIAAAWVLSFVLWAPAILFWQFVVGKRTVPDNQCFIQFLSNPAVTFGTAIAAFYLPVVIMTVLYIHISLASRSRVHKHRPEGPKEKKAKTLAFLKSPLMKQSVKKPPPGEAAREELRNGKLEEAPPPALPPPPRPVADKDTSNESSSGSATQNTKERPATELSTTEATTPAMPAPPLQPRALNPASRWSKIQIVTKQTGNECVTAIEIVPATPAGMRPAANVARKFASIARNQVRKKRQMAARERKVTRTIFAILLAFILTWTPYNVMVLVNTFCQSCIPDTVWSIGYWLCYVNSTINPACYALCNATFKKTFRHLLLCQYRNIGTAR
# M5 PAM = human M5 muscarinic receptor positive allosteric modulators, primary screen, CHO-K1 cells, Fluo-8 calcium fluorescence; Muscarinic acetylcholine receptor M5 (Homo sapiens), P08912; CHO-K1 hM5, ACh EC20 PAM; 0% = ACh EC20, 100% = ACh EC100; activation, % at 3 µM; hit rate 0.3% among 360,000;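 active = activation above the run cutoff, the mean activation of all test compounds plus 3 SD, cut at about 18% in these data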
#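 System: CHO-K1 cell line with stable human muscarinic M5 receptor expression | Also added: EC20 acetylcholine as agonist stimulus | Compound: One concentration, 3 µM final (nominal) | Timing: Fluo-8 loading 80 min at 37 °C plus 30 min room temperature | Measured by: Fluo-8 calcium dye fluorescence, kinetic read | Read-out basis: % activation, ACh-normalized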
# CHRM4 PAM = human M4 muscarinic receptor positive allosteric modulators, primary screen, CHO-K1 cells, Fluo-8 calcium fluorescence; hit rate 0.4% among 360,000; activation, % at 3 µM; Muscarinic acetylcholine receptor M4 (Homo sapiens), P08173; CHO-K1 hM4/Gqi5, ACh EC20; 0% = ACh EC20, 100% = maximal ACh;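 active = activation above its plate's cutoff, the mean activation of sample wells plus 3 SD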
# CHRM4 antagonist = human M4 muscarinic receptor antagonists, primary screen, CHO cells, Fluo-8 calcium fluorescence; AID 624125, 2012; CHO-hM4 cells, ACh EC80; hit rate 0.73% among 360,000; inhibition, % at 3 µM; Muscarinic acetylcholine receptor M4 (Homo sapiens), P08173;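 active = inhibition above its plate's cutoff, the mean inhibition of sample wells plus 3 SD, cut at about 27% in these data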;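 note: 0% = acetylcholine EC80 with DMSO and 100% = DMSO without agonist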
# CHRM5 antagonist = human M5 muscarinic receptor antagonists, primary screen, CHO cells, Fluo-8 calcium fluorescence; Muscarinic acetylcholine receptor M5 (Homo sapiens), P08912; CHO-hM5 cells, ACh EC80; inhibition, % at 3 µM; hit rate 0.59% among 360,000; AID 624040, 2012;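 active = inhibition above a per-plate cutoff, the mean of that plate's test compounds plus 3 SD, cut at about 27% in these data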;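 note: 0% = acetylcholine EC80 with DMSO and 100% = DMSO without agonist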
# Numbers without * were called inactive. An excerpt weighted towards active compounds, which were near 1.8% of everything screened.
SMILES,CHRM5 agonist,CHRM4 agonist,M5 PAM,CHRM4 PAM,CHRM4 antagonist,CHRM5 antagonist
COc1cccc(NC(=O)CCNC(=O)N2CC(=O)Nc3ccccc32)c1,-0.9,-0.1,10.6,-1.3,1.5,-14.3
CS(=O)(=O)N(Cc1ccc(C(=O)NN=C2CCCC2)cc1)c1ccccc1,0.1,0.8,-1.9,3.3,-0.7,3.2
COc1cccc(NC(=O)Cn2nnc(C(=O)NCc3ccc4c(c3)OCO4)c2N)c1,0.2,3.6,22.1*,2.6,-3.8,-19.1
Cc1ccc(C)c(OCCC(=O)OCC(=O)NCc2ccccc2)c1,-1.2,1.1,0.7,-1.0,-1.2,1.5
CNC(=O)C1CCN(S(=O)(=O)c2c(C)noc2/C=C/c2ccc(OC)cc2)CC1,-5.1,0.4,-22.0,2.2,-3.1,80.3*
O=Cc1ccc(F)c([B-](F)(F)F)c1,0.8,0.8,3.5,1.4,-0.4,-9.9
O=C(Nc1ccc(Cl)cc1)N(C1=NCCC1)c1ccc(OC(F)F)cc1,4.8,9.2,-10.7,-12.9,4.2,27.3*
Cc1cc(Br)ccc1NC(=O)C1C2CCC(O2)C1C(=O)O (centres undefined),-3.8,1.5,2.7,1.8,5.2,0.6
CCOC(=O)Cc1csc(NC(=O)CN2CCCCC2)n1,1.8,0.8,0.1,1.5,-9.0,-6.0
O=C(NCCCN1CCOCC1)c1ccc2c(=O)n(Cc3cccc(Br)c3)c(=S)[nH]c2c1,0.4,2.7,1.5,-1.1,4.5,14.4
Cc1c(Cl)cccc1NC(=S)C(=C([O-])c1ccc(Cl)s1)[n+]1ccccc1,-6.5,1.2,-8.6,-2.0,-0.5,19.8
Cc1sc2ncnc(N3CCC(C(=O)Nc4ccc(OC(F)F)c(Cl)c4)CC3)c2c1C,0.1,1.4,-2.8,13.1,-2.7,11.4
CN(C)CC/C=C1/c2ccccc2Sc2ccc(Cl)cc21,0.9,9.1,-18.1,-19.0,98.8*,98.7*
C[N+](C)(C)CC(=O)N/N=C/c1c2ccccc2cc2ccccc12,32.0*,0.3,-12.0,0.6,1.1,18.6
CN(C(=O)c1cccc(NC(=O)Cc2ccc(NC(=O)C3CCN(C(=O)C4CCC4)CC3)cc2)c1)C1CC1,-1.5,0.3,-2.3,-1.9,1.6,4.3
CCOC(=O)C1(Cc2cccc(Cl)c2)CCCN(C(=O)CCOC)C1 (centres undefined),1.3,1.8,6.0,23.8*,-14.9,-10.1
O=C(CCCCn1ccc(=O)[nH]c1=O)Nc1ccc(O)c(C(=O)O)c1,1.1,9.3,-14.3,0.8,-16.9,16.1
Nc1nc(N)c(N=O)c(Nc2cccc(Cl)c2)n1,45.4*,6.9,-1.0,4.9,-9.2,-7.3
C[C@@H](NC(=O)c1nc[nH]c1C(=O)NCc1ccccc1)c1ccccc1,-8.7,1.2,-4.7,7.2,4.8,8.0
Cc1cccc(C2(c3cccc(C)c3)CC2C(=O)Nc2ccc([N+](=O)[O-])cc2O)c1 (centres undefined),2.0,6.8,-21.4,-13.1,27.2*,32.8*
CCNc1ccc(Br)cc(C(=O)/C=C/c2ccc(Cl)cc2Cl)c1=O,5.4,5.5,12.0,3.1,40.5*,19.5
Cc1nn(C)c(C)c1N1C(=O)c2cccc3c(N)ccc(c23)C1=O,37.5*,82.1*,-15.0,-32.0,28.0*,27.9*
O=C(COC(=O)c1cnccn1)Nc1ncc(Cl)cc1Cl,6.2,0.8,3.3,-1.9,-3.1,3.5
CCOC(=O)N1CCC(N2C(=O)c3ccc(C(=O)NCc4ccc(F)cc4)cc3C2=O)CC1,1.8,1.1,-1.9,2.6,-2.9,-0.1
CN(C)CC/C=C1/c2cc(F)ccc2CSc2ccc(F)cc21,-7.2,1.4,-19.8,-37.2,83.8*,98.4*
